ChEMBL document CHEMBL4138171, “Design, synthesis and biological evaluation of novel aryldiketo acids with enhanced antibacterial activity against multidrug resistant bacterial strains” (Eur J Med Chem, 2018)

Experiments:
Format in all cases: functional
Staphylococcus aureus [1] = test: Antibacterial activity against Staphylococcus aureus EMRSA-15 after 16 hrs by microdilution method; conditions: EMRSA-15, 16 h
Summary of the method: (§1)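 Broth microdilution in cation-adjusted Mueller-Hinton broth (20 mg/l Ca2+, 10 mg/L Mg2+), inoculum 5×10^5 CFU/mL. Compounds from DMSO stocks, final DMSO <1%, tested over 0.12–128 µg/ml. Incubated 37 °C and read visually after 16 h. MIC is the lowest concentration with no visible growth, determined at least twice and converted to µmol/L.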

Staphylococcus aureus [2] = test: Antibacterial activity against tetracycline/methicillin-resistant Staphylococcus aureus XU212 after 16 hrs by microdilution method; conditions: XU212, 16 h
Summary of the method: (§2)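 Broth microdilution in cation-adjusted Mueller-Hinton broth (20 mg/l Ca2+, 10 mg/L Mg2+), inoculum 5×10^5 CFU/mL. Compounds in DMSO, solvent under 1% in well, tested over 0.12-128 µg/ml. […] Each determined at least twice; values converted to µmol/L.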

Escherichia coli = test: Antibacterial activity against Escherichia coli NCTC 12241 after 16 hrs by microdilution method; conditions: NCTC 12241, 16 h; summary of the method: as §1
Staphylococcus aureus [3] = test: Antibacterial activity against erythromycin-resistant Staphylococcus aureus RN4220 after 16 hrs by microdilution method; conditions: RN4220, 16 h; summary of the method: as §2
Staphylococcus aureus [4] = test: Antibacterial activity against Norfloxacin-resistant Staphylococcus aureus 1199B over-expressing NorA after 16 hrs by microdilution method; summary of the method: as §2
Enterococcus faecalis = test: Antibacterial activity against Enterococcus faecalis NCTC 12697 after 16 hrs by microdilution method; conditions: NCTC 12697, 16 h; summary of the method: as §1
Staphylococcus aureus [5] = test: Antibacterial activity against methicillin-resistant Staphylococcus aureus NCTC 13373 after 16 hrs by microdilution method; conditions: NCTC 13373, 16 h; summary of the method: as §2
Bacillus subtilis = test: Antibacterial activity against Bacillus subtilis NCTC 10400 after 16 hrs by microdilution method; conditions: NCTC 10400, 16 h; summary of the method: as §1
Staphylococcus aureus [6] = test: Antibacterial activity against methicillin-sensitive Staphylococcus aureus NCTC 12981 after 16 hrs by microdilution method; conditions: NCTC 12981, 16 h; summary of the method: as §1

Row | Structure (SMILES) | MIC (Staphylococcus aureus [1]) | MIC (Staphylococcus aureus [2]) | MIC (Escherichia coli) | MIC (Staphylococcus aureus [3]) | MIC (Staphylococcus aureus [4]) | MIC (Enterococcus faecalis) | MIC (Staphylococcus aureus [5]) | MIC (Bacillus subtilis) | MIC (Staphylococcus aureus [6])
1 | CC(C)c1ccc(C(=O)/C=C(\O)C(=O)O)c(C(C)C)c1 | 232 µM | 464 µM | > 128 µg/mL | 232 µM | 232 µM |  |  |  | 
2 | CCn1cc(C(=O)O)c(=O)c2cc(F)c(N3CCNCC3)cc21 [NORFLOXACIN] | 3.3 µM | > 128 µg/mL |  | > 128 µg/mL | 106 µM | 6.3 µM |  |  | 
3 | Cc1cc(C)c(C)c(C(=O)/C=C(\O)C(=O)O)c1C | > 128 µg/mL | > 128 µg/mL | > 128 µg/mL | > 128 µg/mL | > 128 µg/mL | 516 µM | > 128 µg/mL | > 128 µg/mL | > 128 µg/mL
4 | O=C(O)/C(O)=C/C(=O)c1ccc(-c2ccccc2)cc1 | > 128 µg/mL | > 128 µg/mL | > 128 µg/mL | > 128 µg/mL | 477 µM |  |  |  | 
5 | O=C(O)/C(O)=C/C(=O)c1ccc2c(c1)CCCC2 | 520 µM | > 128 µg/mL | > 128 µg/mL | > 128 µg/mL | 520 µM | 260 µM | > 128 µg/mL | > 128 µg/mL | > 128 µg/mL
6 | COc1cc(C)c(C(=O)/C=C(\O)C(=O)O)cc1C | > 128 µg/mL | > 128 µg/mL | > 128 µg/mL | > 128 µg/mL | > 128 µg/mL | > 128 µg/mL | > 128 µg/mL | > 128 µg/mL | > 128 µg/mL
7 | CC(C)(C)c1ccc(C(=O)/C=C(\O)C(=O)O)cc1 | > 128 µg/mL | > 128 µg/mL | > 128 µg/mL | > 128 µg/mL | 1030 µM |  |  |  | 
8 | CC(C)c1cc(C(C)C)c(C(=O)CCC(=O)O)c(C(C)C)c1 | > 128 µg/mL | > 128 µg/mL | > 128 µg/mL | > 128 µg/mL | > 128 µg/mL |  | > 128 µg/mL |  | > 128 µg/mL
9 | CC(=O)c1cc(C2CCCCC2)ccc1C1CCCCC1 | 225 µM | 225 µM | > 128 µg/mL | 225 µM | 450 µM |  | 450 µM |  | 450 µM
10 | CN1CCN(c2ccc(C(=O)/C=C(\O)C(=O)O)cc2)CC1 | > 128 µg/mL | > 128 µg/mL | > 128 µg/mL | > 128 µg/mL | > 128 µg/mL | > 128 µg/mL | > 128 µg/mL | > 128 µg/mL | > 128 µg/mL
11 | O=C(O)/C(O)=C/C(=O)c1ccc(-n2ccnc2)cc1 | > 128 µg/mL | 496 µM | > 128 µg/mL | > 128 µg/mL | 124 µM | 496 µM | 248 µM | 496 µM | > 128 µg/mL
12 | COc1cccc(C(=O)/C=C(\O)C(=O)O)c1 | > 128 µg/mL | > 128 µg/mL | > 128 µg/mL | > 128 µg/mL | > 128 µg/mL | > 128 µg/mL | > 128 µg/mL | > 128 µg/mL | > 128 µg/mL
13 | Cc1ccc(C(=O)/C=C(\O)C(=O)O)c(C)c1 | > 128 µg/mL | > 128 µg/mL | > 128 µg/mL | > 128 µg/mL | > 128 µg/mL | > 128 µg/mL | > 128 µg/mL | > 128 µg/mL | > 128 µg/mL
14 | Cc1cc(C(=O)/C=C(\O)C(=O)O)cc(C)c1O | > 128 µg/mL | > 128 µg/mL | > 128 µg/mL | > 128 µg/mL | > 128 µg/mL | > 128 µg/mL | > 128 µg/mL | > 128 µg/mL | > 128 µg/mL
15 | O=C(O)c1cn(C2CC2)c2cc(N3CCNCC3)c(F)cc2c1=O [CIPROFLOXACIN] |  |  |  | 0.76 µM |  | 1.5 µM |  |  | 
16 | O=C(O)CCC(=O)c1ccc(-c2ccccc2)cc1 [FENBUFEN] | > 128 µg/mL | > 128 µg/mL | > 128 µg/mL | > 128 µg/mL | > 128 µg/mL |  | > 128 µg/mL |  | > 128 µg/mL
